Data on one molecule can be found in ChEMBL document CHEMBL1221179, “An shRNA barcode screen provides insight into cancer cell vulnerability to MDM2 inhibitors” (2006).

Active and inactive are the calls of the source. The rule behind the calls is not given here.

For experiment [1], the system named is MCF7. Description: Induction of cell cycle arrest in human MCF7 cells transfected with p53-targeting iRNA-based shRNA at 4 uM after 14 days by BrdU incorporation assay. In kind it is functional.
For experiment [2], the system named is MCF7. Nature of the experiment: Induction of cell cycle arrest in human MCF7 cells transfected hnRNPK-targeting iRNA-based shRNA at 4 uM after 14 days by BrdU incorporation assay. In kind it is functional. On the technique in general: Incorporation of labelled thymidine or its analogues reports DNA synthesis.
Experiment [3] concerns MCF7. Nature of the experiment: Antiproliferative activity against human MCF7 cells at 4 uM after 14 days by coomassie staining. In kind it is functional, cell-based. A digest of the protocol: (§1)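 Retrovirally transduced shRNA (GFP control, p53, or two independent 53BP1 hairpins in pRETROSUPER); cells grown in DMEM with 10% fetal calf serum at 37 °C, 5% CO2; left untreated or given 4 µM nutlin-3 for 14 days; cell density shown by Coomassie staining, morphology inspected.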

For experiment [4], the system named is MCF7. Nature of the experiment: Antiproliferative activity against human MCF7 cells assessed as appearance of flattened phenotype at 4 uM after 14 days by coomassie staining. The experiment is classed as functional, cell-based. A digest of the protocol:
as §1

Experiment [5] deals with MCF7. Nature of the experiment: Antiproliferative activity against human MCF7 cells transfected with p53-targeting iRNA-based shRNA assessed as effect on cellular morphology at 4 uM after 14 days by coomassie staining. The experiment is classed as functional, cell-based. The method, boiled down:
as §1

The test system of experiment [6] is A549. Description: Antiproliferative activity against human A549 cells transfected with 53BP1-targeting iRNA-based shRNA assessed as effect on cellular morphology at 4 uM after 14 days by coomassie staining. The experiment is classed as functional, cell-based. The method, boiled down:
as §1

Experiment [7] concerns MCF7. Description: Induction of cell cycle arrest in human MCF7 cells p53-targeting iRNA-based shRNA assessed as accumulation at S phase at 4 uM after 48 hrs by BrdU incorporation assay. In kind it is functional. The method, boiled down: (§2)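 MCF-7 carrying shRNA against GFP (control), p53 or 53BP1, untreated or given 4 µM nutlin-3 for 48 h; 10 µM BrdU pulse 30 min before harvest; ethanol fixation, HCl-Triton permeabilization, borate neutralization; anti-BrdU plus FITC secondary, propidium iodide with RNase; 10,000 cells per sample by flow cytometry; S-phase percentage = BrdU-positive fraction.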

Experiment [8] has as its system MCF7. Nature of the experiment: Induction of cell cycle arrest in human MCF7 cells 53BP1-targeting iRNA-based shRNA assessed as accumulation at S phase at 4 uM after 48 hrs by BrdU incorporation assay. In kind it is functional. The method, boiled down:
as §2

The test system of experiment [9] is MCF7. Description: Induction of p53 expression in human MCF7 cells transfected with 53BP1-targeting iRNA-based shRNA by Western blot analysis. The experiment is classed as functional, cell-based. The method, boiled down: (§3)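 MCF-7 expressing GFP control shRNA or either of two 53BP1 shRNAs; lysates immunoblotted for 53BP1, p53 (DO-1), p21 (C19) and MDM2 (2A10, SMP14) after SDS-PAGE transfer to nitrocellulose.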
Background: A western blot detects proteins with antibodies after separation by electrophoresis.

The test system of experiment [10] is MCF7. Description: Induction of p53 expression in human MCF7 cells by Western blot analysis. In kind it is functional, cell-based. The method, boiled down:
as §3

Experiment [11] deals with MCF7. Nature of the experiment: Induction of CDKN1A gene expression in human MCF7 cells transfected with 53BP1-targeting iRNA-based shRNA by Western blot analysis. The experiment is classed as functional, cell-based. A digest of the protocol:
as §3

The subject of experiment [12] is MCF7. Description: Induction of p53 expression in human MCF7 cells assessed as increase in p21CIP1 level after 18 hrs by Western blot method in presence of 2.5 mM caffeine. The experiment is classed as functional, cell-based. The method, boiled down:
(§4)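 MCF-7 pretreated 12 h with 2.5 mM caffeine (or not), then exposed to increasing nutlin-3 concentrations for 18 h; lysates run on SDS-PAGE, blotted to nitrocellulose and probed for p53 (DO-1) and p21 (C19).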

For experiment [13], the system named is MCF7. Description: Induction of p53 accumulation in human MCF7 cells after 18 hrs by Western blot analysis in presence of 2.5 mM caffeine. The experiment is classed as functional, cell-based. The method, boiled down: as §4
For experiment [14], the system named is BJ. Nature of the experiment: Induction of p21CIP1 expression in irradiated human BJ cells at 3 uM by Western blot analysis. The experiment is classed as functional, cell-based. The method, boiled down:
(§5)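 Normal BJ fibroblasts, with or without 2 Gy irradiation, treated with increasing nutlin-3 concentrations; SDS-PAGE and nitrocellulose immunoblot for p53 stabilization and p21 induction.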

Experiment [15] has as its system MCF7. Nature of the experiment: Induction of apoptosis in human MCF7 cells transfected with p53-targeting iRNA-based shRNA at 4 uM after 14 days by BrdU incorporation assay. The experiment is classed as functional, cell-based.
Experiment [16] relates to MCF7. Nature of the experiment: Antiproliferative activity against human MCF7 cells transfected with 53BP1-targeting iRNA-based shRNA assessed as effect on cellular morphology at 4 uM after 14 days by coomassie staining. The experiment is classed as functional, cell-based. The method, boiled down: as §1
The subject of experiment [17] is MCF7. Description: Induction of apoptosis in human MCF7 cells co-transfected with 53BP1-targeting iRNA-based shRNA at 4 uM after 14 days by BrdU incorporation assay. In kind it is functional, cell-based.
The test system of experiment [18] is BJ. Nature of the experiment: Induction of p21 expression in irradiated human BJ cells at 3 uM by Western blot analysis. In kind it is functional, cell-based. The method, boiled down: as §5
The test system of experiment [19] is MCF7. Description: Induction of cell cycle arrest in human MCF7 cells transfected with 53BP1-targeting iRNA-based shRNA at 4 uM after 48 hrs by BrdU incorporation assay.

On to `COc1ccc(C2=N[C@@H](c3ccc(Cl)cc3)[C@@H](c3ccc(Cl)cc3)N2C(=O)N2CCNC(=O)C2)c(OC(C)C)c1` [NUTLIN-3], for which the result in [1], in experiment [2], in experiment [3], in experiment [4], in experiment [9] and in experiment [10] was Active. In addition, the result in experiment [13], in experiment [14], in [18] and in experiment [19] was Active. The result in experiment [5], in experiment [6], in experiment [11], in [12], in [15] and in experiment [16] was inactive. Also, the outcome in [17] was inactive. Moreover, the Activity in [7] was found to be 29%; in experiment [8] it was 17%.
